Source: PubChem (several laboratories)
NCF1 inh – p47phox/p22phox peptide binding inhibitors, primary screen, biochemical, uHTS, NADPH oxidase regulatory subunit; inhibition, % at 24.7 µM; AID 1274, 2008; fluorescence polarization, 2 h; Neutrophil cytosol factor 1 (Homo sapiens), P14598; actives 0.53% (n = 220,000);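 active means inhibition above about 30%, limit read from the data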;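 further: 0% = p47phox with labelled peptide and 100% = labelled peptide alone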
Arbovirus inh – antivirals against arbovirus infection, primary screen, cell-based, full library, 10K replicate subset; arbovirus infection cell-based antiviral screen; inhibition, % at 10 µM; actives 0.37% (n = 200,000); AID 1251, 2008; in the data active means inhibition above about 30%
Hck-Nef inh – inhibitors of Nef-activated human Hck kinase, primary screen, biochemical, Z-Lyte FRET, 384-well, Hck-YEEI; Recombinant Hck-YEEI plus Nef, Z-Lyte FRET kinase assay; inhibition, % at 20 µM; actives 0.68% (n = 220,000);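 active means Hck-Nef kinase inhibition above about 50%, limit read from the data; inactive means inhibition below that limit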;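 further: 0% = DMSO with Hck plus Nef and 100% = Hck alone without Nef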
Target sequence (P08631 whole entry, looked up): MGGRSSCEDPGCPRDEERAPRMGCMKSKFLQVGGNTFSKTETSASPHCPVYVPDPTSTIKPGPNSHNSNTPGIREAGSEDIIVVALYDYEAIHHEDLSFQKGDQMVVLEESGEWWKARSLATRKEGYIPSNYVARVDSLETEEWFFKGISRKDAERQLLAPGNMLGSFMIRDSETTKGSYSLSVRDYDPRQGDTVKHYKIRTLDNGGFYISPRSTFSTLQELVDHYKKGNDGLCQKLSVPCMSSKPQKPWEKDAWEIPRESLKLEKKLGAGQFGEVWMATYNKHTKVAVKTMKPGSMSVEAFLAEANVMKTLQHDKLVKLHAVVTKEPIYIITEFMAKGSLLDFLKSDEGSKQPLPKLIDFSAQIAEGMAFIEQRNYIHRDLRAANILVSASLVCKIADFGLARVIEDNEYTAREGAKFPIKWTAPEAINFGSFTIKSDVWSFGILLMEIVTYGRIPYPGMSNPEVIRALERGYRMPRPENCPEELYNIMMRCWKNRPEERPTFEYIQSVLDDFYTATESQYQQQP
RAM network inh – inhibitors of the yeast RAM network, primary screen, dse1pr::URA3 reporter, 5-FOA selection; actives 1.8% (n = 190,000); inhibition, % at 50 µM; AID 868, 2007; S. cerevisiae dse1pr::URA3 reporter, 5-FOA growth OD615, 2 d; analog-sensitive cbk1-as2 kinase mutant strain;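 active means inhibition above a set limit, 3 SD over mean compound inhibition, cut at about 8.4% in these data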;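 further: 0% = DMSO-only wells with no growth and 100% = 10 µM 1-NA-PP1 full growth; inhibition rescues growth on 5-FOA so higher OD means more RAM inhibition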
WT yeast gro inh – growth inhibition of WT strain, primary screen, mitochondrial fusion inhibitor project, WT and mutant strains, chemical genetic. actives 2.1% (n = 190,000). mitochondrial fusion phenotypic screen. inhibition, % at 10 µM; in the data active means inhibition above about 58%; tested in S. cerevisiae
Calb biofilm kill – clotrimazole potentiators killing C. albicans biofilm, primary screen, 4-compound mixtures. C. albicans biofilm persisters + clotrimazole, fluorescence viability; primary screen in compound mixtures of four per well. inhibition, % at 7.6 µM. actives 0.02% (n = 120,000). AID 1242, 2008;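 active means inhibition above 30.3% in the primary screen of four-compound pools, then above 30% when the compound was retested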;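 further: compounds exposed to preformed 24 h biofilms for 48 h; 0% = untreated biofilm control and 100% = clotrimazole plus chlorhexidine kill blank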
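Test system: C. albicans biofilms. Buffer or medium: RPMI/MOPS medium, pH 7.0. Timing: 48 h compound exposure at 37 °C. Technique: Alamar Blue fluorescence. Evaluation: percent inhibition of biofilm viability.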
* hit, by the source's call; / = not tested or not shown; + = active, no number. In the library only some 4.6% were active in any assay of this set; here they are far more common.

SMILES	NCF1 inh	Arbovirus inh	Hck-Nef inh	RAM network inh	WT yeast gro inh	Calb biofilm kill
Cc1cc(C)c(NC(=O)c2cc3c(nc4sccn43)s2)c(C)c1	-4	-1	6	0	75*	/
COc1ccc(CN=C2NC(=O)CC(C(=O)Nc3ccc(Cl)cc3)S2)cc1 (stereo not given)	1	8	2	9.2*	5	7
Cc1nn(Cc2cccc(C(=O)Nc3ccn(Cc4c(F)c(F)cc(F)c4F)n3)c2)c(C)c1[N+](=O)[O-]	-14	11	36	1	8	/
O=C(COc1ccccc1[N+](=O)[O-])Nc1ccc(NC(=O)c2cc3ccccc3o2)cc1	32*	-10	24	1	-2	12
CC1CCC(NC(=O)C(NC(=O)c2ccccc2)C(C)C)CC1 (stereo not given)	4	0	14	4	11	7
O=C(O)CCC(=O)Nc1ccccc1Oc1ccccc1	3	3	-17	-1	9	10
Cc1ccc(C(=O)NCCSc2ccc(Cl)cc2)cc1S(=O)(=O)Nc1ccccc1	-6	-25	-3	10*	8	/
CC[n+]1ccc(C[n+]2ccccc2)c2ccccc21	79*	8	3	0	-7	10
C/C(=N\NC(=O)C(N)=O)c1ccc(O)cc1O	0	-18	-24	0	-7	11
CCC(CC)C(=O)Nc1cc(Cl)ccc1C	-4	1	-3	2	-8	17
COc1ccc(C(=O)Nc2cc(OC)c(Cl)cc2Cl)cc1	10	4	20	5	-19	20
COc1ccc(S(=O)(=O)NCC(=O)Nc2cccc(C)c2C)cc1OC	11	0	-3	6	9	16
O=C(Nc1ccc(-c2nc3ccccc3[nH]2)cc1)c1ccc(N2C(=O)CCC2=O)cc1	-4	1	2	9.1*	-2	8
O=C(c1cccc(F)c1)N1CCN(c2ccc([N+](=O)[O-])c(N3CCOCC3)c2)CC1	9	-3	2	0	-14	7
C=CCn1c(=N)c(C(=O)NCCCOC)cc2c(=O)n3ccccc3nc21	4	4	+	0	-5	/
CCn1c(O)c(/C=C/C=C/C=Nc2ccccc2)sc1=S	-47	22	25	2	-1	11
O=c1cc(O)c2ccc(O)cc2o1	-26	3	6	1	7	1
CCc1cc(=O)[nH]c(SCCC(F)=C(F)F)n1	5	6	20	3	-4	18
C=CCN1C=C/C(=C\C=C(C#N)C#N)c2ccccc21	83*	-8	0	4	44	18
CC(C)(C)c1ccccc1NC(=S)NC1CCCCC1	8	6	22	6	66*	6
O=C(O)c1cc(-c2ccco2)nc2cc3ccccc3cc12	-16	/	35	/	/	13
CC(C)Cc1cc(CN2CCCC(CO)(Cc3cccc(Cl)c3)C2)[nH]n1 (stereo not given)	-9	-25	20	0	9	-5
O=c1[nH]nc(N/N=C/c2ccccc2OC(F)F)c(=O)[nH]1	-8	/	4	/	/	15
CC(c1ccon1)N(C)Cc1cn(C)nc1-c1cccc(Cl)c1 (stereo not given)	-7	-4	-2	0	-1	12
Cc1cccnc1NC(=S)Nc1ncccc1C	-4	/	11	/	/	18
SMILES	NCF1 inh	Arbovirus inh	Hck-Nef inh	RAM network inh	WT yeast gro inh	Calb biofilm kill
C=CCSc1nnc2nc3[nH]c4c(C)cccc4c3nn12	-121	-4	4	3	11	/
Cc1cc(C(=O)CSc2nnc(-c3ccc(Cl)cc3)n2CC2CCCO2)c(C)n1C (stereo not given)	2	8	1	3	68*	/
Cc1cc(C)nc(NS(=O)(=O)c2ccc(NC(=O)CN3C(=O)C4CC=CCC4C3=O)cc2)n1 (stereo not given)	-2	4	13	2	6	10
CC(C)c1ccc(C2CC(=O)c3cnc(N4CCc5ccccc5C4)nc3C2)cc1 (stereo not given)	-5	-7	-1	3	58*	/
CCOC(=O)Cc1c(C)c2ccc(N(CC)CC)cc2oc1=O	2	-4	107*	1	12	/
O=C(COc1ccc(Cl)cc1Cl)NNC(=S)Nc1ccc(F)cc1	-9	11	-1	4	62*	/
C=CCNC(=S)N(C1CCCCC1)C1CCCCC1	-17	7	2	-1	72*	17
CCOCCCn1c(=N)c(C(=O)NCCN2CCOCC2)cc2c(=O)n3cccc(C)c3nc21	-17	3	133*	0	-15	/
COc1cccc(-c2nc(SCC(=O)Nc3nc(-c4ccccc4)c(C)s3)[nH]c(=O)c2C#N)c1	-62	58*	19	6	1	10
CCc1ccc(-c2nc(CN3CCC(C(=O)N4CCN(c5ccccc5)CC4)CC3)c(C)o2)cc1	-14	-29	0	1	66*	/
COc1cccc(-n2c(SCc3cc(=O)oc4cc(O)c(O)cc34)nc3ccccc3c2=O)c1	-42	8	74*	3	-8	4
c1ccc(OCCCCn2cnc3ccccc32)cc1	-12	14	-3	0	-3	/
CCOC(=O)c1cccc(COC(=O)c2cccc(-c3nnc(-c4ccccc4)o3)c2)c1	-8	5	4	8.9*	12	13
COc1ccccc1NC(=O)Cc1csc(NC(=O)c2ccccc2)n1	-3	-6	-6	9.2*	6	15
CCCCC(=O)NC(=S)NNC(=O)c1ccc(OC)cc1	3	-16	0	1	54	16
COC(=O)c1ccc(C(=O)OC)c(NC(=O)Oc2ccccc2)c1	-4	-2	58*	1	-11	25
C#CCSc1nc(-c2ccccc2)cc(C(F)(F)F)c1C#N	-31	-2	-1	7	15	/
CC(=O)c1ccc(OCc2ccc(C(=O)c3ccccc3)cc2)cc1	-12	7	-9	3	23	14
CCOC(=O)c1c(C)[nH]c(C2=NNC(=Nc3cccc(Cl)c3)SC2)c1C	-37	-24	12	3	63*	15
Cc1cc2cc3c(=O)[nH]c(=O)[nH]c3nc2cc1C	151*	/	8	/	/	21
Cc1cc(C)nc(NS(=O)(=O)c2ccc(NC(=O)CN3C(=O)S/C(=C\c4ccccc4)C3=O)cc2)n1	-23	1	-2	9.9*	-21	16
Cc1ccc(SCC(=O)O/N=C(\N)c2cccc([N+](=O)[O-])c2)cc1	-12	1	0	1	59*	/
CC12CCC(C/C1=N/NC(=O)Nc1ccccc1)C2(C)C (stereo not given)	-4	-7	25	1	-3	20
COc1ccccc1-n1c(CCn2nc(C)c(Br)c2C)n[nH]c1=S	-4	0	4	4	-16	12
O=C(NC(=S)Nc1cccc(Cl)c1N1CCCCC1)c1ccco1	-14	-27	-3	9.7*	9	/
